The text below walks through data of PubChem BioAssay AID651576 (The Scripps Research Institute Molecular Screening Center, 2012).

“And” between values parts separate entries of the source, which are not always exact repeats. Equal values may be shown once. The source made the active and inactive calls.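 Rule for the calls: active = inhibition of at least 50%, averaged over three replicate wells; inactive = inhibition below 50%.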

The subject of the experiment is HCV core protein (core106) dimerization, Hepatitis C virus. The experiment can be described thus: disruption of HCV core self-association – biochemical, AlphaScreen luminescence, single dose 15 µM, powder samples, late-stage follow-up (AID 651576). The conditions noted are these: AlphaScreen GST/Flag-core106 dimerization, at 15 µM, active compounds read high. Summed up: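 material = HCV core106 dimerization between GST-tagged and Flag-tagged core106 proteins | medium = HEPES pH 7.5 with DTT and CHAPS | probe or stimulus = acceptor and donor beads at 20 µg/mL each | timing = protein preincubation 1 h at room temperature, 1 h per bead step | technique = AlphaScreen luminescence | evaluation = percent signal inhibition relative to uninhibited control wells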
In general terms: In Alpha technology, singlet oxygen from a donor bead excites a nearby acceptor bead.

For orientation: inhibition means the relative decrease from the control value, in per cent. Turning to `Cc1ccc(Cc2c(C)nc3nc(SCC(=O)NCCN4CCCN(C(=O)c5ccc(F)cc5)CC4)nn3c2C)cc1`, the inhibition is < 50% (inactive).
The result for `Cc1ccc(Cc2c(C)nc3nc(SCC(=O)NCCN4CCCC4)nn3c2C)cc1` reads < 50% (inactive); that for `C=CCN1CCN(CCNC(=O)CSc2nc3nc(C)c(Cc4ccc(C)cc4)c(C)n3n2)CC1`, < 50% (inactive); that for `Cc1ccc(Cc2c(C)nc3nc(SCC(=O)NCCCCCCNC(=O)CSc4nc5nc(C)c(Cc6ccc(C)cc6)c(C)n5n4)nn3c2C)cc1`, 88%.
For `Cc1ccc(Cc2c(C)nc3nc(SCC(=O)NC4CCCC(NC(=O)CSc5nc6nc(C)c(Cc7ccc(C)cc7)c(C)n6n5)C4)nn3c2C)cc1` (centres undefined), the inhibition is 98%.
Consider `Cc1ccc(Cc2c(C)nc3nc(SCC(=O)N4CCNCC4)nn3c2C)cc1`, for which the inhibition is 42% (inactive).
As to `Cc1ccc(Cc2c(C)nc3nc(SCC(=O)NCCCN4CCCCCC4)nn3c2C)cc1`, the inhibition is 16% (inactive).
With `Cc1ccc(Cc2c(C)nc3nc(SCC(=O)NCCN4CCCNCC4)nn3c2C)cc1`, the inhibition was < 50% (inactive).
The result for `Cc1ccc(Cc2c(C)nc3nc(SCC(=O)NCCCCNC(=O)CSc4nc5nc(C)c(Cc6ccc(C)cc6)c(C)n5n4)nn3c2C)cc1` reads 88%; that for `Cc1ccc(Cc2c(C)nc3nc(SCC(=O)N4CCCCC4)nn3c2C)cc1`, 41% (inactive).
Consider `Cc1nc2nc(SCC(=O)NCCCNC(=O)CSc3nc4nc(C)c(Cc5ccncc5)c(C)n4n3)nn2c(C)c1Cc1ccncc1`, for which the inhibition is < 50% (inactive).
As for `Cc1cccc(Cc2c(C)nc3nc(SCC(=O)NC4CCN(C(=O)CSc5nc6nc(C)c(Cc7cccc(C)c7)c(C)n6n5)C4)nn3c2C)c1` (centres undefined), the figure is 80%.
As for `Cc1nc2nc(SCC(=O)NCCN3CCOCC3)nn2c(C)c1Cc1ccncc1`, the figure is -11% (inactive).
For `Cc1ccc(Cc2c(C)nc3nc(SCC(=O)N4CCN(Cc5ccc(F)cc5)CC4)nn3c2C)cc1`, the inhibition is 10% (inactive).
The result for `Cc1ccc(Cc2c(C)nc3nc(SCC(=O)NCCN4CCSCC4)nn3c2C)cc1` reads 79%; that for `Cc1ccc(Cc2c(C)nc3nc(SCC(=O)NCCN4CCN(S(=O)(=O)c5ccccc5)CC4)nn3c2C)cc1`, 62%.
With `C#CCN1CCN(CCNC(=O)CSc2nc3nc(C)c(Cc4ccc(C)cc4)c(C)n3n2)CC1`, the inhibition is < 50% (inactive).
The result for `Cc1ccc(Cc2c(C)nc3nc(SCC(=O)N4CCSCC4)nn3c2C)cc1` reads 63%.
For `Cc1ccc(Cc2c(C)nc3nc(SCC(=O)NCCN4CCN(C(=O)c5ccccc5)CC4)nn3c2C)cc1`, the inhibition was < 50% (inactive).
For the molecule `Cc1ccc(Cc2c(C)nc3nc(SCC(=O)N4CCN(C)CC4)nn3c2C)cc1`, the inhibition is 37% (inactive).
Take `Cc1ccc(Cc2c(C)nc3nc(SCC(=O)NCCN4CCCCCC4)nn3c2C)cc1`: the inhibition is 97% and 82%.
As for `Cc1ccc(Cc2c(C)nc3nc(SCC(=O)N4C[C@@H]5C[C@H]4CN5C(=O)CSc4nc5nc(C)c(Cc6ccc(C)cc6)c(C)n5n4)nn3c2C)cc1`, the figure is 67%; as for `CCN(CC)CCCNC(=O)CSc1nc2nc(C)c(Cc3ccc(C)cc3)c(C)n2n1`, 65%; as for `Cc1cccc(Cc2c(C)nc3nc(SCC(=O)N4CCCCCC4)nn3c2C)c1`, 71%.
As for `Cc1ccc(Cc2c(C)nc3nc(SCC(=O)NCc4ccc(CNC(=O)CSc5nc6nc(C)c(Cc7ccc(C)cc7)c(C)n6n5)cc4)nn3c2C)cc1`, the inhibition was 89%.
The result for `Cc1ccc(Cc2c(C)nc3nc(SCC(=O)NCCN4CCN(Cc5ccc(F)cc5)CC4)nn3c2C)cc1` reads 66%.
Turning to `Cc1nc2nc(SCC(=O)NCCC3=CCCCC3)nn2c(C)c1Cc1ccc(Cl)cc1`, the inhibition is 30% (inactive).
The result for `Cc1nc2nc(SCC(=O)NCCN3CCOCC3)nn2c(C)c1Cc1ccc(Br)cc1` reads < 50% (inactive); that for `Cc1ccc(Cc2c(C)nc3nc(SCC(=O)NCCC4=CCCCC4)nn3c2C)cc1`, 22% (inactive).
